Results reported in ChEMBL document CHEMBL2424651, “Synthesis and antiproliferative activity of new cytotoxic tri- and tetraazabenzo[3,2-a]fluorene-5,6-dione derivatives” (Bioorg Med Chem Lett, 2013).

Assays:
NCI-H460 = assay: Cytotoxicity against human NCI-H460 cells after 48 hrs by resazurin dye assay; format: functional, cell-based; conditions: NCI-H460, 48 h
In short: (§1)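 Cells were seeded in the supplier-recommended growth medium and grown 24 h at 37 °C/5% CO2, with density set per line to give a linear signal. Compound exposure was 48 h in total. Resazurin (0.2 mg/mL in DPBS) was added for the final 3 h, and fluorescence was read at 590 nm. Data were expressed as % efficacy against non-treated cells and cell-free blanks on each plate. EC50 came from non-linear regression.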

SK-OV-3 [1] = assay: Cytotoxicity against human SKOV3 cells after 48 hrs by resazurin dye assay; format: functional, cell-based; conditions: SK-OV-3, 48 h; in short: as §1
[2] = Cytotoxicity against human KB/HeLa cells after 48 hrs by resazurin dye assay; format: functional, cell-based; in short: as §1
SK-OV-3 [3] = assay: Cytotoxicity against human SKOV3 cells at 31.6 uM after 48 hrs by resazurin dye assay; format: functional; conditions: SK-OV-3, 48 h

SMILES: O=C1C(=O)c2c(nc3ccccn23)-c2ccncc21
- EC50 (NCI-H460): 242 nM
- EC50 (SK-OV-3 [1]): 498 nM
- EC50 [2]: 244 nM

SMILES: O=C1C(=O)c2c(nc3ccc(Cl)cn23)-c2ccncc21
- EC50 (NCI-H460): 342 nM
- EC50 (SK-OV-3 [1]): 525 nM
- EC50 [2]: 394 nM

SMILES: O=C1/C(=N\OCCO)c2cnccc2-c2nc3ccccn3c21
- EC50 (NCI-H460): 521 nM
- EC50 (SK-OV-3 [1]): 2060 nM
- EC50 [2]: 532 nM

SMILES: CN(C)CCO/N=C1\C(=O)c2c(nc3ccccn23)-c2ccncc21
- EC50 (NCI-H460): 414 nM
- EC50 (SK-OV-3 [1]): 931 nM
- EC50 [2]: 406 nM

SMILES: CN(C)CCN(C)c1cc2c(cn1)C(=O)C(=O)c1c-2nc2ccc(Cl)cn12
- inhibition at 31.6 µM (SK-OV-3 [3]): < 30%
- EC50 (NCI-H460): 2140 nM
- EC50 [2]: 2800 nM

SMILES: O=C1C(=O)c2c(nc3ccccn23)-c2cnccc21
- EC50 (NCI-H460): 620 nM
- EC50 (SK-OV-3 [1]): 1220 nM
- EC50 [2]: 917 nM

SMILES: O=C1/C(=N\OCCO)c2ccncc2-c2nc3ccccn3c21
- EC50 (NCI-H460): 3880 nM
- EC50 (SK-OV-3 [1]): 14700 nM
- EC50 [2]: 4350 nM

SMILES: CN(C)CCO/N=C1\C(=O)c2c(nc3ccccn23)-c2cnccc21
- EC50 (NCI-H460): 2670 nM
- EC50 (SK-OV-3 [1]): 2930 nM
- EC50 [2]: 6150 nM

SMILES: O=C1C(=O)c2c(nc3ccccn23)-c2ncncc21
- EC50 (NCI-H460): 337 nM
- EC50 (SK-OV-3 [1]): 283 nM
- EC50 [2]: 145 nM

SMILES: COc1cccc2c1C(=O)c1c(O)c3c(c(O)c1C2=O)C[C@@](O)(C(=O)CO)C[C@@H]3O[C@H]1C[C@H](N)[C@H](O)[C@H](C)O1 [DOXORUBICIN]
- EC50 (NCI-H460): 40 nM
- EC50 (SK-OV-3 [1]): 290 nM
- EC50 [2]: 250 nM

SMILES: O=C1c2c(O)ccc(O)c2C(=O)c2c(NCCNCCO)ccc(NCCNCCO)c21 [MITOXANTRONE]
- EC50 (NCI-H460): 30 nM
- EC50 [2]: 420 nM
